Screens (PubChem BioAssay)
Glyco luc inh: N-linked glycosylation inhibition; AID 588692; reporter increase, % at 12.5 µM; D54 ERlucT glycosylation luciferase reporter, 24 h; percent of 100 nM tunicamycin response; 360,000 tested, 0.23% active;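 active = mean luciferase reporter signal, scaled so untreated is 0 and the glycosylation-blocking control 100, at or above a set limit in every replicate; inconclusive = mean reaches the limit but not every replicate does; inactive = mean below the limit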;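 also: luciferase carries N-glycosylation sites so blocking glycosylation raises the light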
CaV13 ICDI inh: Disruptors of the CACNA1D IQ motif to Ca2+-dependent inactivation inhibitor domain association, primary screening, Förster resonance energy transfer in intact living … | HEK cells, CFP/YFP FRET ICDI-IQ, plate reader, 10 min; percent FRET-ratio fall versus neutral wells | AID 743397 | inhibition, % at 12.3 µM | 340,000 tested, 0.098% active;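 active = mean replicate inhibition of at least 30% and at least 1% of replicates passing that level; inconclusive = only one of the two criteria is met; inactive = neither criterion is met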
T cruzi repl: blocks replication of Trypanosoma cruzi; T. cruzi beta-gal in NIH3T3, luminescence, 90 h; inhibition, % (no concentration beside the values); 300,000 tested, 1.4% active; AID 1885;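 active = mean inhibition across valid replicates above about 55%, limit read from the data; inconclusive = mean below that limit but half or more replicates reach it; inactive = mean below it, under half of replicates reach it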;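 also: signal also drops with host cell toxicity which is not excluded here; higher percent means less beta-gal luminescence so fewer parasites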
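System: mouse NIH/3T3 fibroblasts infected with β-gal-expressing T. cruzi Tulahuen C4 / Input: NIH/3T3 cells, 5,000 per well / Buffer or medium: Low-serum DMEM with 2% FBS / Probe or stimulus: 5000 reporter trypomastigotes per well / Schedule: ≥90 h infection period, 3 h prior cell attachment / Measured by: GalScreen luminescence, 60 min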
PvdQ acylase: P. aeruginosa PvdQ acylase inhibition; inhibition, % at 10 µM; AID 488965; purified PvdQ acylase, fluorescence plate reader; 340,000 tested, 0.063% active; in the data active = inhibition above about 30%, passing the limit was not always enough; inconclusive = no clear call, values can overlap the other calls
HSF-1 act: increases HSF-1 driven luciferase reporter signal | NIH3T3-HGL HSF-1 luciferase reporter, MG132, 8 h; 100% = twice DMSO control signal | activation, % at 9 µM | 300,000 tested, 1.7% active | AID 504408;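 active = mean replicate activation of at least 50% with a set share of replicates each reaching 50%; inconclusive = only one of those two conditions met; inactive = mean below 50% and too few replicates reaching it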
PfHsp90 set2: growth inhibition of yeast expressing Plasmodium Hsp90; S. cerevisiae expressing PfHsp90, BacTiter-Glo ATP, 48 h; yeast lacking PDR1 and PDR3 efflux regulators; inhibition, % at 9.4 µM; 310,000 tested, 0.32% active; AID 504621;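 active = every replicate shows inhibition above about 80%, whatever the replicate mean, limit read from the data; inconclusive = mean inhibition reaches the set limit but some replicate falls short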
Numbers stand for hits. The list is not random: actives were taken first. Their share in the collection is about 3%.

What do the screens show for `O=C(NC1CCCCCCC1)c1cc([N+](=O)[O-])ccc1Cl`?
Glyco luc inh: inactive; CaV13 ICDI inh: inactive; T cruzi repl: inactive; PvdQ acylase: 42.3; HSF-1 act: inactive; PfHsp90 set2: inactive

What do the screens show for `O=C(Nc1ccncc1)c1cc(S(=O)(=O)N2CCCC2)ccc1Cl`?
Glyco luc inh: inactive; CaV13 ICDI inh: inactive; PvdQ acylase: inactive; PfHsp90 set2: inactive

How did O=C(O)COc1ccc(/C=N/n2c(COc3ccccc3)nc3ccccc3c2=O)cc1 do in these assays?
Glyco luc inh: inactive; CaV13 ICDI inh: inactive; T cruzi repl: inactive; PvdQ acylase: inactive; HSF-1 act: inactive; PfHsp90 set2: inactive

How did COc1ccc(C2=CC(=O)C=CC2=O)cc1 do in these assays?
T cruzi repl: inactive; PvdQ acylase: inactive; HSF-1 act: inconclusive

Results for CC(=O)n1cc([C@H]2C=C(C(=O)N3CCN(Cc4ccccc4)CC3)O[C@@H](OCc3ccc(CO)cc3)C2)c2ccccc21 ?
Glyco luc inh: inactive; CaV13 ICDI inh: inactive; T cruzi repl: 68; PvdQ acylase: inactive; HSF-1 act: inactive; PfHsp90 set2: inactive

How did Cc1nn(CC(N)=O)c(=O)c2ccccc12 do in these assays?
Glyco luc inh: inactive; T cruzi repl: 58; PvdQ acylase: inactive; HSF-1 act: inactive; PfHsp90 set2: inactive

How did O=C(Cn1ncc2c(=O)oc3ccccc3c21)NC1CC1 do in these assays?
Glyco luc inh: inactive; CaV13 ICDI inh: inactive; T cruzi repl: inactive; PvdQ acylase: inactive; HSF-1 act: inactive; PfHsp90 set2: inactive

How did CCc1cc2c(=O)c(-c3ccc4c(c3)OCCO4)coc2c(CN2CCCCC2C)c1O (centres undefined) do in these assays?
Glyco luc inh: inactive; CaV13 ICDI inh: inactive; T cruzi repl: 56; PvdQ acylase: inactive; HSF-1 act: inactive; PfHsp90 set2: inactive

How did CS(=O)(=O)c1cccc(C(=O)Nc2ccc(-c3nc4ccccc4[nH]3)cc2)c1 do in these assays?
Glyco luc inh: 46.0; CaV13 ICDI inh: inactive; T cruzi repl: inactive; PvdQ acylase: inactive; HSF-1 act: inactive; PfHsp90 set2: inactive

Results for O=C(Nc1ccc(Cl)c(S(=O)(=O)N2CCCC2)c1)c1cc(=O)[nH]c2ccccc12 ?
Glyco luc inh: inactive; CaV13 ICDI inh: inactive; PvdQ acylase: inactive

How did Cc1cccc(C)c1OCc1nc2ccccc2c(=O)n1/N=C/c1ccc(OCC(=O)O)cc1 do in these assays?
Glyco luc inh: inactive; CaV13 ICDI inh: inactive; T cruzi repl: inactive; PvdQ acylase: inactive; HSF-1 act: 52.8; PfHsp90 set2: inactive

Results for COc1ccc(CNC(=O)CCc2c(C)nc3cc(-c4ccccc4OC)nn3c2C)cc1 ?
Glyco luc inh: inactive; CaV13 ICDI inh: inactive; T cruzi repl: inactive; PvdQ acylase: inactive; HSF-1 act: inactive; PfHsp90 set2: inactive

What do the screens show for `N#CC(c1ccc(Cl)cc1)c1ccc2c(C(F)(F)F)cc(C(F)(F)F)nc2n1` (centres undefined)?
Glyco luc inh: inactive; CaV13 ICDI inh: inactive; T cruzi repl: inconclusive; PvdQ acylase: inactive; HSF-1 act: inactive; PfHsp90 set2: inactive

How did O=C(C1=C[C@H](C2CCCCC2)C[C@H](OCc2ccc(CO)cc2)O1)N1CCN(Cc2ccc3c(c2)OCO3)CC1 do in these assays?
Glyco luc inh: inactive; T cruzi repl: 57; PvdQ acylase: inactive; HSF-1 act: inactive; PfHsp90 set2: inactive

How did O=C(C1=C[C@@H](c2csc3ccccc23)C[C@@H](OCc2ccc(CO)cc2)O1)N1CCN(Cc2ccc3c(c2)OCO3)CC1 do in these assays?
Glyco luc inh: inactive; CaV13 ICDI inh: inactive; T cruzi repl: inactive; PvdQ acylase: inactive; HSF-1 act: inactive; PfHsp90 set2: inactive

How did COc1ccc(C(=O)Nc2cc(C)on2)cc1 do in these assays?
Glyco luc inh: inactive; CaV13 ICDI inh: inactive; T cruzi repl: inactive; PvdQ acylase: inactive; HSF-1 act: inactive; PfHsp90 set2: inactive

Results for CC(Nc1nc(-c2ccccc2O)nc2ccccc12)c1ccccc1 (centres undefined) ?
Glyco luc inh: 29; CaV13 ICDI inh: inactive; T cruzi repl: inactive; PvdQ acylase: inactive; HSF-1 act: inactive; PfHsp90 set2: inactive

What do the screens show for `CCCCC(=O)NC(c1ccccc1)c1ccc2cccnc2c1O` (centres undefined)?
Glyco luc inh: inactive; CaV13 ICDI inh: inactive; T cruzi repl: 57.3; PvdQ acylase: inactive; HSF-1 act: inactive; PfHsp90 set2: 114.8

Results for O=C(NCc1ccccc1)[C@H]1CCCN1C(=O)[C@H]1CCCN1C(=O)c1ccc(OC(F)(F)F)cc1 ?
CaV13 ICDI inh: inactive

Results for COC(=O)[C@]12C[C@H](CC(=O)NCCCN3CCCC3=O)C(=O)N(CCC3=CCCCC3)C1=C[C@H](COCc1ccccc1)O[C@@H]2C ?
CaV13 ICDI inh: inactive

What do the screens show for `COC(=O)C1=C(C)N(Cc2ccc(C)cc2)C(=O)/C1=C\c1cc(OC)c(OC)c(OC)c1`?
Glyco luc inh: inactive; CaV13 ICDI inh: inactive; T cruzi repl: inactive; PvdQ acylase: inactive; HSF-1 act: 97.8; PfHsp90 set2: inactive

Results for C[C@H]1CN([C@@H](C)CO)S(=O)(=O)c2ccc(Br)cc2O[C@H]1CN(C)C(=O)CCN1CCCCC1 ?
Glyco luc inh: inactive; CaV13 ICDI inh: inactive

Results for CCOc1ccc(NCc2cc3c(C(C)(C)C)nn(-c4ccccc4)c3[nH]c2=O)cc1 ?
Glyco luc inh: inactive; CaV13 ICDI inh: inactive; T cruzi repl: inactive; PvdQ acylase: inactive; PfHsp90 set2: 103

How did O=C(NN=Cc1ccccc1Cl)C(=O)Nc1cccc(C(F)(F)F)c1 do in these assays?
CaV13 ICDI inh: inactive

What do the screens show for `O=C(CSc1nc2ccccc2[nH]1)c1c[nH]c2ccccc12`?
Glyco luc inh: inactive; CaV13 ICDI inh: inactive; T cruzi repl: inactive; PvdQ acylase: inactive; HSF-1 act: inactive; PfHsp90 set2: inactive

Results for COC(=O)[C@]12C[C@H](CC(=O)NCC3CCCCC3)C(=O)N(Cc3ccccc3)C1=C[C@H](C1CCCC1)O[C@@H]2C ?
CaV13 ICDI inh: inactive

How did COc1ccc2c(c1)C(=O)/C(=C/C=C/c1ccccc1)CC2 do in these assays?
Glyco luc inh: inactive; CaV13 ICDI inh: inactive; T cruzi repl: inactive; PvdQ acylase: inactive; HSF-1 act: inactive

What do the screens show for `CCOC(=O)c1cc(-c2cccc([N+](=O)[O-])c2)on1`?
Glyco luc inh: inactive; CaV13 ICDI inh: inactive; T cruzi repl: inactive; PvdQ acylase: 62; HSF-1 act: inactive

Results for Cc1ccc(-c2cc(C(=O)NCc3ccco3)no2)cc1 ?
Glyco luc inh: inactive; CaV13 ICDI inh: inactive; T cruzi repl: inactive; PvdQ acylase: inactive; HSF-1 act: inactive; PfHsp90 set2: inactive

Results for NC(=O)CSc1nc2ccccc2c(=O)n1CCc1ccccc1 ?
Glyco luc inh: inactive; CaV13 ICDI inh: inactive; T cruzi repl: inactive; PvdQ acylase: inactive; HSF-1 act: inactive; PfHsp90 set2: inactive

What do the screens show for `CCc1cc2cc(C(=O)Nc3ccccc3F)sc2s1`?
Glyco luc inh: inactive; CaV13 ICDI inh: inactive; T cruzi repl: inactive; PvdQ acylase: inactive; HSF-1 act: 57; PfHsp90 set2: inactive
